ChEMBL document CHEMBL1828613, “Optimization of cellular activity of G9a inhibitors 7-aminoalkoxy-quinazolines” (J Med Chem, 2011)

Legend:
MDA-MB-231 = experiment: Cytotoxicity against human MDA-MB-231 cells assessed as cell viability after 48 hrs by MTT assay; format: functional, cell-based; details: MDA-MB-231, 48 h
[1] = target: T1, Histone-lysine N-methyltransferase EHMT2 (Homo sapiens, UniProt Q96KQ7); experiment: Inhibition of G9a in human MDA-MB-231 cells assessed as reduction of H3K9me2 after 48 hrs by In-Cell Western assay; format: cell-based
T1 sequence (Q96KQ7 whole entry): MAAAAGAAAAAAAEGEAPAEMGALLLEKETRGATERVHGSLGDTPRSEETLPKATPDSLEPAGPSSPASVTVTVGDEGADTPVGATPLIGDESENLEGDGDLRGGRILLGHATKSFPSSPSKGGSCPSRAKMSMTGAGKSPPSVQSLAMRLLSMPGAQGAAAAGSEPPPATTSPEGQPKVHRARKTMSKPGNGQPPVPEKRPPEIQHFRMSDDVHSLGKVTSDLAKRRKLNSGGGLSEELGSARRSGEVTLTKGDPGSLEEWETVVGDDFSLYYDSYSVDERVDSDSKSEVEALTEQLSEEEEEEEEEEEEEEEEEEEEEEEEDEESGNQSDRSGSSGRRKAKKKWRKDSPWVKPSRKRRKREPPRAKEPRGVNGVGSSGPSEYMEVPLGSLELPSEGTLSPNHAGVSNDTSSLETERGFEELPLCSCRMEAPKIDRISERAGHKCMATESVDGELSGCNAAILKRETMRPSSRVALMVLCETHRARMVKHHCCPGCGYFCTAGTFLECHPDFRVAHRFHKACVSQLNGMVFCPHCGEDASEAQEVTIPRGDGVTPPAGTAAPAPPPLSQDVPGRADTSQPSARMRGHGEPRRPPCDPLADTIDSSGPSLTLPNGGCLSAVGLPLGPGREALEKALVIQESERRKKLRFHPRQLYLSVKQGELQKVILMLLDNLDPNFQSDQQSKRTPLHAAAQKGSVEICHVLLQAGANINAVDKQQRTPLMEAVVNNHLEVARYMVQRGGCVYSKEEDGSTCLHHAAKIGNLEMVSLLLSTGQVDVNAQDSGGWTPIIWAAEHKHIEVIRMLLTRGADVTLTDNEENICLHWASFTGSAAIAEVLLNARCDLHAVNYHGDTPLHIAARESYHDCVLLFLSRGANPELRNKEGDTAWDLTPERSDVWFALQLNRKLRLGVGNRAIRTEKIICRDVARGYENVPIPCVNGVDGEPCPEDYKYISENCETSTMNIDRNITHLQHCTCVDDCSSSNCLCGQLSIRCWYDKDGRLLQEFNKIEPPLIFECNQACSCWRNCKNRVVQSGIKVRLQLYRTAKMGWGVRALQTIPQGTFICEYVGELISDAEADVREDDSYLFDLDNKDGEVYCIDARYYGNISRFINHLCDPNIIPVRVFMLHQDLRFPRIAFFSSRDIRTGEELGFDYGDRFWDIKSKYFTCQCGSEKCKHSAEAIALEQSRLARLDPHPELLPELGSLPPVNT
Outline: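 In-Cell Western: MDA-MB-231 cells grown in RPMI/10% FBS were seeded at 5–10 thousand per well and treated 48 h across a concentration series. Cells were fixed in 2% formaldehyde, blocked in 1% BSA, and stained with H3K9me2 antibody (1/800, 2 h), then IR800 secondary plus DRAQ5. Three wells were stained and one kept as background. The 800 nm signal was normalized to background and DRAQ5 and expressed as % control. IC50 from a sigmoidal variable-slope fit, averaging at least duplicate runs.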

[2] = Cytotoxicity against human […] assessed as cell viability after 48 hrs by MTT assay; format: functional, cell-based
Outline: (§1)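 MTT viability read after 48 h inhibitor exposure. Culture media were alphaMEM + 10% FBS for 22RV1, DMEM + 10% FBS for IMR90 and MCF7, and RPMI + 10% FBS for PC3. Medium was replaced with phenol-red-free DMEM 10% FBS containing 1 mg/ml MTT for 1–2 h. Formazan was dissolved in acidified isopropanol/1% Triton and read at 570 nm minus 650 nm. EC50 came from a sigmoidal variable-slope fit, averaging at least duplicate runs.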

IMR-90 = experiment: Cytotoxicity against human IMR90 cells assessed as cell viability after 48 hrs by MTT assay; format: cell-based; details: IMR-90, 48 h; outline: as §1
PC-3 = experiment: Cytotoxicity against human PC3 cells assessed as cell viability after 48 hrs by MTT assay; format: functional, cell-based; details: PC-3, 48 h; outline: as §1
CWR22R = experiment: Cytotoxicity against human 22Rv1 cells assessed as cell viability after 48 hrs by MTT assay; format: functional, cell-based; details: 22Rv1, 48 h; outline: as §1
[3] = target: T1, Histone-lysine N-methyltransferase EHMT2; experiment: Inhibition of G9a assessed as hydrolysis of S-adenosyl-L-homocysteine after 2 mins by SAHH-coupled fluorescence assay
[4] = Ratio of EC50 for human MDA-MB-231 cells to IC50 for G9a in human MDA-MB-231 cells
Outline: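 ICW used DRAQ5-normalized H3K9me2 immunofluorescence. MTT was read at 570 nm corrected at 650 nm. Each value was a sigmoidal variable-slope fit averaged over at least duplicate runs.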

[5] = target: T1, Histone-lysine N-methyltransferase EHMT2; experiment: Inhibition of G9a in human IMR90 cells assessed as reduction of H3K9me2 after 48 hrs by In-Cell Western assay; format: cell-based, IMR-90
[6] = target: T1, Histone-lysine N-methyltransferase EHMT2; experiment: Inhibition of G9a in human PC3 cells assessed as reduction of H3K9me2 after 48 hrs by In-Cell Western assay; format: cell-based, PC-3
[7] = target: T1, Histone-lysine N-methyltransferase EHMT2; experiment: Inhibition of G9a in human HCT116 cells assessed as reduction of H3K9me2 after 48 hrs by In-Cell Western assay; format: cell-based, HCT-116
[8] = target: T1, Histone-lysine N-methyltransferase EHMT2; experiment: Inhibition of G9a in human 22Rv1 cells assessed as reduction of H3K9me2 after 48 hrs by In-Cell Western assay; format: cell-based, CWR22R
[9] = target: T1, Histone-lysine N-methyltransferase EHMT2; experiment: Inhibition of G9a in p53-deficient human HCT116 cells assessed as reduction of H3K9me2 after 48 hrs by In-Cell Western assay; format: cell-based, HCT-116
[10] = target: T1, Histone-lysine N-methyltransferase EHMT2; experiment: Inhibition of G9a in human MCF7 cells assessed as reduction of H3K9me2 after 48 hrs by In-Cell Western assay; format: cell-based

For `COc1cc2c(NC3CCN(C)CC3)nc(N3CCCN(C)CC3)nc2cc1OCCCN1CCCC1`, the EC50 (MDA-MB-231) was 15000 nM.
`COc1cc2c(NC3CCN(C)CC3)nc(N3CCCN(C)CC3)nc2cc1OCCCN1CCCCC1` showed an EC50 (MDA-MB-231) of 12000 nM.
`COc1cc2c(NC3CCN(C)CC3)nc(N3CCCN(C)CC3)nc2cc1OCCOCCN(C)C` showed an IC50 [1] of 11000 nM and an EC50 (MDA-MB-231) greater than 40000 nM.
Compound `COc1cc2c(NC3CCN(C(C)C)CC3)nc(C3CCCCC3)nc2cc1OCCCN1CCCC1` has an EC50 [2] of 7600 nM, an EC50 (IMR-90) of 2300 nM and an EC50 (PC-3) of 14000 nM. It also gave an EC50 (CWR22R) of 4500 nM.
Compound `COc1cc2c(NC3CCN(C(C)C)CC3)nc(N3CCCN(C(C)C)CC3)nc2cc1OCCCN1CCCCC1` has an IC50 [1] of 54 nM, an EC50 (MDA-MB-231) of 4100 nM and an IC50 [3] of 8 nM.
For `COc1cc2c(NC3CCN(C(C)C)CC3)nc(N3CCCN(C)CC3)nc2cc1OCCCN1CCCC1`, the Ratio [4] was 3, the IC50 [1] was 520 nM and the EC50 (MDA-MB-231) was 1400 nM. It also gave an IC50 [3] of 10 nM.
With `CCN1CCCN(c2nc(NC3CCN(C(C)C)CC3)c3cc(OC)c(OCCCN4CCCC4)cc3n2)CC1` the Ratio [4] was 4, the IC50 [1] was 470 nM and the EC50 (MDA-MB-231) was 1700 nM.
In the case of `COc1cc2c(NC3CCN(C(C)C)CC3)nc(N3CCCN(C(C)C)CC3)nc2cc1OCCCN1CCCC1`, the Ratio [4] is reported as 13, the IC50 [1] is reported as 340 nM and the EC50 (MDA-MB-231) is reported as 4500 nM. It also gave an IC50 [3] of 2 nM.
Work on `COc1cc2c(NC3CCN(C(C)C)CC3)nc(N3CCCN(C4CCCCC4)CC3)nc2cc1OCCCN1CCCC1` yielded a Ratio [4] of 7, an IC50 [1] of 100 nM and an EC50 (MDA-MB-231) of 730 nM. For the same compound, the IC50 [3] was 22 nM.
`COc1cc2c(NC3CCN(C(C)C)CC3)nc(N3CCCN(CC4CCCCC4)CC3)nc2cc1OCCCN1CCCC1` gave a Ratio [4] of 8, an IC50 [1] of 93 nM and an EC50 (MDA-MB-231) of 760 nM.
Compound `COc1cc2c(NC3CCN(C(C)C)CC3)nc(N3CCCN(c4ccccc4)CC3)nc2cc1OCCCN1CCCC1` has a Ratio [4] of 10, an IC50 [1] of 220 nM and an EC50 (MDA-MB-231) of 2100 nM. It also gave an IC50 [3] of 10 nM.
In the case of `COc1cc2c(NC3CCN(C(C)C)CC3)nc(N3CCCN(Cc4ccccc4)CC3)nc2cc1OCCCN1CCCC1`, the Ratio [4] is reported as 10, the IC50 [1] is reported as 58 nM and the EC50 (MDA-MB-231) is reported as 600 nM. It also gave an IC50 [3] of 9 nM.
`COc1cc2c(NC3CCN(C(C)C)CC3)nc(N3CCCCC3)nc2cc1OCCCN1CCCC1` showed a Ratio [4] of 47, an IC50 [1] of 150 nM and an EC50 (MDA-MB-231) of 7000 nM. For the same compound, the IC50 [3] was 16 nM.
With `COc1cc2c(NC3CCN(C(C)C)CC3)nc(N3CCCCCC3)nc2cc1OCCCN1CCCC1` the Ratio [4] was 57, the IC50 [1] was 100 nM and the EC50 (MDA-MB-231) was 5700 nM. It also gave an IC50 [3] of 20 nM.
Compound `COc1cc2c(NC3CCN(C(C)C)CC3)nc(C3CCCCC3)nc2cc1OCCCN1CCCCC1` has an IC50 [1] of 260 nM, an EC50 (MDA-MB-231) of 7600 nM and an IC50 [3] of 110 nM.
`COc1cc2c(NC3CCN(C(C)C)CC3)nc(C3CCCCC3)nc2cc1OCCOCCN(C)C` gave an IC50 [1] of 180 nM, an EC50 (MDA-MB-231) of 13000 nM and an IC50 [3] of 21 nM.
In the case of `COc1cc2c(NC3CCN(CC4CCCCC4)CC3)nc(N3CCCN(C(C)C)CC3)nc2cc1OCCCN1CCCCC1`, the IC50 [5] is reported as 46 nM, the IC50 [6] is reported as 26 nM and the IC50 [7] is reported as 51 nM. It also gave an IC50 [8] of 24 nM, an IC50 [1] of 25 nM and an IC50 [9] of 72 nM. The IC50 [10] was 18 nM, the EC50 (MDA-MB-231) was 2800 nM and the IC50 [3] was 4 nM.
Work on `COc1cc2c(NC3CCN(C4CCCCC4)CC3)nc(N3CCCN(C)CC3)nc2cc1OCCCN1CCCCC1` yielded an IC50 [1] of 56 nM, an EC50 (MDA-MB-231) of 2900 nM and an IC50 [3] of 11 nM.
For `COc1cc2c(NC3CCN(C(C)C)CC3)nc(N3CCCCCC3)nc2cc1OCCCN1CCCCC1`, the IC50 [1] was 240 nM, the EC50 (MDA-MB-231) was 6600 nM and the IC50 [3] was 31 nM.
With `COc1cc2c(NC3CCN(C)CC3)nc(N3CCCN(C)CC3)nc2cc1OCCCN(C)C` the EC50 (MDA-MB-231) was 34000 nM.
